Measured values of several laboratories.
Compare with care: the assays were run in different laboratories.
RPS6KA4 C-terminal kinase domain: Ribosomal protein S6 kinase alpha-4, C-terminal kinase domain (RPS6KA4, Homo sapiens, UniProt O75676)
RPS6KA4: Ribosomal protein S6 kinase alpha-4 (RPS6KA4, Homo sapiens, UniProt O75676)

SMILES	target	assay	conditions	measurement	result
Cn1cncc1[C@](O)(COc1ccc(C#N)cc1-c1ccc(OC(F)(F)F)cc1)c1ccc(C#N)cc1	RPS6KA4 C-terminal kinase domain	cell-free assay, competition with immobilised ligand	1 µM	remaining binding	76%
Nc1ncc(-c2nc(N3CCOCC3)nc(N3CCOCC3)n2)c(C(F)F)n1	RPS6KA4 C-terminal kinase domain	binding, competition with immobilised ligand	10 µM	remaining binding	63%
N#CC1(c2ccccn2)CCN(Cc2cc(C(=O)O)c(=O)n3ccccc23)CC1	RPS6KA4 C-terminal kinase domain	cell-free assay, competition with immobilised ligand	1 µM	remaining binding	65%
Cn1cc(-c2cccc(N3CCc4c(sc5c4CC(C)(C)C5)C3=O)c2CO)cc(Nc2ccncn2)c1=O	RPS6KA4	enzyme activity, inhibitor	1 µM	inhibition	3%
O=c1[nH]c2ccccc2n1C1CCN(Cc2ccc(-c3[nH]c4cc5ncnc5cc4nc3-c3ccccc3)cc2)CC1	RPS6KA4	cell-free assay	0.5 µM	remaining signal	98.8%
Cn1cc(-c2cc(F)cc(N3CCn4c(cc5c4CCCC5)C3=O)c2CO)cc(Nc2ccc(N3CCN(C4COC4)CC3)cn2)c1=O	RPS6KA4	enzyme activity, inhibitor	0.1 µM	inhibition	15%
CC(C)(C)c1cc(C=C(C#N)C#N)cc(Br)c1O	RPS6KA4	enzyme activity, inhibitor	0.5 µM	remaining activity	90.9%
Cc1nn(C)cc1-c1nc2c(N3CCN(Cc4ccc(Cl)cc4)CC3)c(Cl)cnc2[nH]1	Ribosomal protein S6 kinase alpha-4, N-terminal kinase domain (RPS6KA4, Homo sapiens, UniProt O75676)	binding, competition with immobilised ligand	1 µM	remaining binding	62%
